Test results: ChEMBL document CHEMBL1157638, “Fluorescent epigenetic small molecule induces expression of the tumor suppressor ras-association domain family 1A and inhibits human prostate xenograft” (J Med Chem, 2010); call rule not given here

Key:
MDA-MB-231 [1] = assay: Growth inhibition of human MDA-MB-231 cells assessed as cell growth at 10 nM relative to untreated control; type: functional; conditions: read-out: Activity
T47D [2] = assay: Growth inhibition of human T47D cells assessed as cell growth at 10 nM relative to untreated control; type: functional; conditions: read-out: Activity
HL-60(TB) = assay: Growth inhibition of human HL-60(TB) cells assessed as cell growth at 100 nM relative to untreated control; type: functional; conditions: read-out: Activity
A549 = assay: Growth inhibition of human A549 cells assessed as cell growth at 100 nM relative to untreated control; type: functional; conditions: read-out: Activity
NCI-H460 [3] = assay: Growth inhibition of human NCI-H460 cells assessed as cell growth at 100 nM relative to untreated control; type: functional; conditions: read-out: Activity
M14 = assay: Growth inhibition of human M14 cells assessed as cell growth at 100 nM relative to untreated control; type: functional; conditions: read-out: Activity
SK-MEL-2 [4] = assay: Growth inhibition of human SK-MEL-2 cells assessed as cell growth at 100 nM relative to untreated control; type: functional; conditions: read-out: Activity
CAKI-1 [5] = assay: Growth inhibition of human Caki1 cells assessed as cell growth at 100 nM relative to untreated control; type: functional; conditions: read-out: Activity
How it was run: (§1)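 Run externally at the National Cancer Institute as a 59-cell-line panel screen, with concentrations up to 100 μM. Growth was scored relative to control, where negative growth or total cell kill was possible. Data are in the Supporting Information.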

MDA-MB-231 [6] = assay: Growth inhibition of human MDA-MB-231 cells assessed as cell growth at 100 nM relative to untreated control; type: functional; conditions: read-out: Activity
Malme-3M = assay: Growth inhibition of human MALME-3M cells assessed as cell growth at 1 nM relative to untreated control; type: functional; conditions: read-out: Activity
SK-MEL-2 [7] = assay: Growth inhibition of human SK-MEL-2 cells assessed as cell growth at 1 uM relative to untreated control; type: functional; conditions: read-out: Activity
SK-MEL-28 = assay: Growth inhibition of human SK-MEL-28 cells assessed as cell growth at 1 uM relative to untreated control; type: functional; conditions: read-out: Activity
UACC-257 = assay: Growth inhibition of human UACC257 cells assessed as cell growth at 1 nM relative to untreated control; type: functional; conditions: read-out: Activity
CAKI-1 [8] = assay: Growth inhibition of human Caki1 cells assessed as cell growth at 1 nM relative to untreated control; type: functional; conditions: read-out: Activity; how it was run: as §1
MDA-MB-231 [9] = assay: Growth inhibition of human MDA-MB-231 cells assessed as cell growth at 1 nM relative to untreated control; type: functional; conditions: read-out: Activity
T47D [10] = assay: Growth inhibition of human T47D cells assessed as cell growth at 1 nM relative to untreated control; type: functional; conditions: read-out: Activity
NCI-H460 [11] = assay: Growth inhibition of human NCI-H460 cells assessed as cell growth at 10 nM relative to untreated control; type: functional; conditions: read-out: Activity
COLO 205 = assay: Growth inhibition of human COLO205 cells assessed as cell growth at 10 nM relative to untreated control; type: functional; conditions: read-out: Activity
ACHN [12] = assay: Growth inhibition of human ACHN cells assessed as cell growth at 1 uM relative to untreated control; type: functional; conditions: read-out: Activity
TK-10 = assay: Growth inhibition of human TK10 cells assessed as cell growth at 1 uM relative to untreated control; type: functional; conditions: read-out: Activity
BT-549 = assay: Growth inhibition of human BT549 cells assessed as cell growth at 1 uM relative to untreated control; type: functional; conditions: read-out: Activity
CCRF-CEM [13] = assay: Growth inhibition of human CCRF-CEM cells assessed as cell growth at 10 uM relative to untreated control; type: functional; conditions: read-out: Activity
HT-29 = assay: Growth inhibition of human HT-29 cells assessed as cell growth at 10 uM relative to untreated control; type: functional; conditions: read-out: Activity
UACC-62 = assay: Growth inhibition of human UACC62 cells assessed as cell growth at 10 uM relative to untreated control; type: functional; conditions: read-out: Activity
OVCAR-3 = assay: Growth inhibition of human OVCAR-3 cells assessed as cell growth at 10 uM relative to untreated control; type: functional; conditions: read-out: Activity
DU-145 = assay: Growth inhibition of human DU145 cells assessed as cell growth at 10 uM relative to untreated control; type: functional; conditions: read-out: Activity; how it was run: as §1
CCRF-CEM [14] = assay: Growth inhibition of human CCRF-CEM cells; type: functional
K562 = assay: Growth inhibition of human K562 cells; type: functional
NCI-H322M = assay: Growth inhibition of human NCI-H322M cells; type: functional
NCI-H460 [15] = assay: Growth inhibition of human NCI-H460 cells; type: functional
SF-268 = assay: Growth inhibition of human SF268 cells; type: functional
SK-MEL-2 [16] = assay: Growth inhibition of human SK-MEL-2 cells; type: functional
OVCAR-8 = assay: Growth inhibition of human OVCAR8 cells; type: functional
ACHN [17] = assay: Growth inhibition of human ACHN cells; type: functional
PC-3 [18] = assay: Drug uptake in cytoplasm of human PC3 cells at 5 uM by confocal microscopy; type: ADME, cell-based; conditions: pc-3, 5 µM
How it was run: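 PC-3 cells were plated overnight on fibronectin/[…]-coated slides and treated with 5 μM compound or DMSO for 1-6 h. Cells were PBS-washed, fixed in 4% formaldehyde, and stained with propidium iodide (nuclei) and anti-DNMT3a or anti-DNMT3b antibody. The compound was excited at 725 nm by multiphoton laser and imaged through a 500-550 nm filter by confocal microscopy.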

PC-3 [19] = assay: Antitumor activity against human PC3 cells xenografted in athymic BALB/c mouse assessed as reduction in tumor volume at 10 mg/kg, ip dosed every other day for 28 days relative to untreated control; type: functional; set-up: scale not given: the % may be the effect or the level left; conditions: route intraperitoneal
How it was run: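 Male athymic Balb/c nude mice (18-22 g) got 3 × 10⁶ PC-3 cells subcutaneously in the right axillary region. After one week they were randomized into two groups of four. Dosing was 10 mg/kg ip or vehicle once every other day for 28 days. Vehicle was DMSO stock diluted in 1:1 PEG 400/PBS. Tumour volume was measured by caliper as length × width × height/2. Data are mean ± SEM (n = 4).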

CAKI-1 [20] = assay: Growth inhibition of human Caki1 cells; type: functional; how it was run: as §1
SN12C = assay: Growth inhibition of human SN12C cells; type: functional
MCF7 = assay: Growth inhibition of human MCF7 cells; type: functional
T47D [21] = assay: Growth inhibition of human T47D cells; type: functional
SF-295 = assay: Growth inhibition of human SF295 cells assessed as cell growth at 10 nM relative to untreated control; type: functional; conditions: read-out: Activity
CAKI-1 [22] = assay: Growth inhibition of human Caki1 cells assessed as cell growth at 10 nM relative to untreated control; type: functional; conditions: read-out: Activity; how it was run: as §1
[23] = read-out: LC50 (the source's name)

In the case of `COc1ccc2c(c1)[nH]c1c(C)c(OS(=O)(=O)c3cccc4c(N(C)C)cccc34)ccc12`, the growth at 0.01 µM (MDA-MB-231 [1]) is reported as 86%, the growth at 0.01 µM (T47D [2]) is reported as 53% and the growth at 0.1 µM (HL-60(TB)) is reported as 69%. It also gave a growth at 0.1 µM (A549) of 95%, a growth at 0.1 µM (NCI-H460 [3]) of 98% and a growth at 0.1 µM (M14) of 100%. It also gave a growth at 0.1 µM (SK-MEL-2 [4]) of 115%, a growth at 0.1 µM (CAKI-1 [5]) of 81% and a growth at 0.1 µM (MDA-MB-231 [6]) of 85%. The growth at 0.001 µM (Malme-3M) was 93%, the growth at 1 µM (SK-MEL-2 [7]) was 50% and the growth at 1 µM (SK-MEL-28) was 39%. For the same compound, the growth at 0.001 µM (UACC-257) was 100%, the growth at 0.001 µM (CAKI-1 [8]) was 98% and the growth at 0.001 µM (MDA-MB-231 [9]) was 97%. It also gave a growth at 0.001 µM (T47D [10]) of 95%, a growth at 0.01 µM (NCI-H460 [11]) of 101% and a growth at 0.01 µM (COLO 205) of 94%. It also gave a growth at 1 µM (ACHN [12]) of 43%, a growth at 1 µM (TK-10) of 48% and a growth at 1 µM (BT-549) of 37%. It also gave a growth at 10 µM (CCRF-CEM [13]) of 1%, a growth at 10 µM (HT-29) of 8% and a growth at 10 µM (UACC-62) of 29%. It also gave a growth at 10 µM (OVCAR-3) of -9%, a growth at 10 µM (DU-145) of 2% and a GI50 (CCRF-CEM [14]) of 2.88 µM. It also gave a TGI (CCRF-CEM [14]) of over 100 µM, a CC50 (CCRF-CEM [14]; [23]) of over 100 µM and a GI50 (K562) of 3.01 µM. The TGI (K562) was over 100 µM, the CC50 (K562; [23]) was over 100 µM and the GI50 (NCI-H322M) was 12.8 µM. The TGI (NCI-H322M) was over 100 µM, the CC50 (NCI-H322M; [23]) was over 100 µM and the GI50 (NCI-H460 [15]) was 3.46 µM. It also gave a TGI (NCI-H460 [15]) of 55.5 µM, a CC50 (NCI-H460 [15]; [23]) of over 100 µM and a GI50 (SF-268) of 75.1 µM. It also gave a TGI (SF-268) of over 100 µM, a CC50 (SF-268; [23]) of over 100 µM and a GI50 (SK-MEL-2 [16]) of 10 µM. The TGI (SK-MEL-2 [16]) was over 100 µM, the CC50 (SK-MEL-2 [16]; [23]) was over 100 µM and the GI50 (OVCAR-8) was 79.6 µM. The TGI (OVCAR-8) was over 100 µM, the CC50 (OVCAR-8; [23]) was over 100 µM and the GI50 (ACHN [17]) was 7.38 µM. The TGI (ACHN [17]) was over 100 µM, the CC50 (ACHN [17]; [23]) was over 100 µM and the Drug uptake (PC-3 [18]) was “Active”. The Activity (PC-3 [19]) was 40%, the GI50 (CAKI-1 [20]) was 27.5 µM and the TGI (CAKI-1 [20]) was over 100 µM. It also gave a CC50 (CAKI-1 [20]; [23]) of over 100 µM, a GI50 (SN12C) of 11.3 µM and a TGI (SN12C) of over 100 µM. For the same compound, the CC50 (SN12C; [23]) was over 100 µM, the GI50 (MCF7) was 2.71 µM and the TGI (MCF7) was over 100 µM. For the same compound, the CC50 (MCF7; [23]) was over 100 µM, the GI50 (T47D [21]) was 3.06 µM and the TGI (T47D [21]) was over 100 µM. For the same compound, the CC50 (T47D [21]; [23]) was over 100 µM, the growth at 0.01 µM (SF-295) was 93% and the growth at 0.01 µM (CAKI-1 [22]) was 86%.
